Measured values reported in ChEMBL document CHEMBL1137792, “The immobilization of gossypol derivative on N-polyvinylpyrrolidone increases its water solubility and modifies membrane-active properties” (J Med Chem, 2009).

Assays:
[1] = Toxicity in Wistar rat erythrocytes assessed as induction of hemolysis at 50 uM; format: cell-based, Erythrocyte; conditions: read-out: Activity
Summary of the method: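 Freshly isolated, washed rat erythrocytes as 2% suspension in 140 mM NaCl, 10 mM Tris-citrate, 1 mM EDTA, pH 7.5, incubated 30 min at 37 °C with compound (20-100 μM range); spun at 1000g, supernatant OD540 read against water-lysed cells as 100%. Mean ± SEM, n=9.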

[2] = Toxicity in human erythrocytes assessed as reduction of membrane fluidity by fluorescent anisotropy; format: cell-based; conditions: erythrocyte
Summary of the method: (§1)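 Human erythrocyte ghosts (hypotonic Tris-HCl/EDTA lysis) diluted in PBS pH 7.4, 2 min at 37 °C with compound (0.05-0.75 μM final), then DPH 1 μM final, 15 min dark at room temperature; steady-state anisotropy, excitation 348/emission 426 nm; ratio to no-compound control (Ai/A0). Mean ± SEM, n=8.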

[3] = Effect on nonenergized Wistar rat liver mitochondrial membrane permeability assessed as increase in permeability to Ba2+ ion at 20 uM; format: ADME, mitochondria, Mitochondria
Summary of the method: (§2)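 Passive swelling of nonenergized rat liver mitochondria (1.0 mg/mL protein) in iso-osmotic nitrate media, Tris-HNO3 pH 7.4, rotenone 0.33 μg/mL, 25 °C, stirred: KNO3 120 mM; Mg2+ and Ba2+ 80 mM; Ca2+ 40 mM with 120 mM sucrose. Absorbance decrease at 520 nm followed; swelling rates normalised to the K+ rate set as 1. Five recordings.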

[4] = Effect on nonenergized Wistar rat liver mitochondrial membrane permeability assessed as increase in permeability to potassium ion at 20 uM; format: ADME, mitochondria, Mitochondria; summary of the method: as §2
[5] = Effect on nonenergized Wistar rat liver mitochondrial membrane permeability assessed as increase in permeability to Ca2+ ion at 20 uM; format: ADME, mitochondria, Mitochondria; summary of the method: as §2
[6] = Drug binding to Wistar rat liver mitochondrial membrane assessed as [14C] labeled megosin after 5 mins; format: ADME, tissue-based; conditions: in vitro
Summary of the method: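 Mitochondria (10 mg protein/mL) incubated with 14C-labeled compound (10 nmol/mg protein, 9.45 mCi/mmol) plus 50-fold unlabeled (500 nmol/mg) at 22 °C with stirring; vacuum filtration through nitrocellulose, two water rinses, filters dried 24 h and counted by liquid scintillation; bound label expressed as cpm and % of total radioactivity. Mean ± SEM, n=12.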

[7] = Toxicity in human erythrocytes assessed as reduction of membrane fluidity at 0.4 uM by fluorescent anisotropy relative to untreated control; format: cell-based; conditions: erythrocyte; summary of the method: as §1
[8] = Effect on nonenergized Wistar rat liver mitochondrial membrane permeability assessed as increase in permeability to Mg2+ ion at 20 uM; format: ADME, mitochondria, Mitochondria; summary of the method: as §2
[9] = Decrease in Wistar rat liver mitochondrial membrane fluidity assessed as rotational correlation times of spin probe at 0.15 uM by ESR; format: ADME, mitochondria, Mitochondria
Summary of the method: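 ESR of rat liver mitochondria (1 mg/mL protein) in 145 mM KCl, 10 mM Tris-HCl pH 7.4 with nitroxide spin probe added in ethanol to 10^-6 M final; 2 min incubation with compound (range 0.025-0.3 μM) before spectra; rotational correlation time τc derived. Mean ± SEM, n=9, three independent experiments.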

Activity [3]: Active
Activity [4]: Active
Activity [5]: Active
Drug uptake [6]: 88.2%
Activity [8]: Active
Activity [9]: 32.1 ×10⁻¹⁰ s
Structure (SMILES): Cc1cc2c(c(O)c1-c1c(C)cc3c(c1O)/C(=C/NCCS(=O)(=O)[O-])C(=O)C(O)=C3C(C)C)/C(=C/NCCS(=O)(=O)[O-])C(=O)C(O)=C2C(C)C.[Na+].[Na+] [MEGOSIN]
hemolysis at 50 µM [1]: 68%
Activity [2]: Dose-dependent effect
fold change (FC) [7]: 1.83
